Most compounds without a hit are left out; they make up all but 3.3% or so of the library.
STAT3 act = STAT3 signaling activation. U3A cells, IL-6 STAT3-luciferase reporter, luminescence; 100% = signal with IL-6 EC80 alone. activation (% of control), % at 5.6 µM. hit rate 0.91% among 190,000. AID 871;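 active = activation above the screen-wide mean of compound activation plus 3 SD, cut at about 130% in these data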
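system = STAT3-luciferase reporter U3A cells | reagent = IL-6 stimulus at 33 ng/mL final | timing = 1 h compound pre-exposure, 6 h IL-6 stimulation, 37 °C | measured by = luminescence | evaluation = % activation versus median of IL-6-stimulated wells | control set = IL-6-only wells as 100% reference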
FXN GAA850 act = increases GAA850 frataxin promoter reporter activity; AID 540364; activation, % at 6 µM; HEK293 lucGAA850 FXN promoter luciferase reporter, 24 h; percent of 10 µM SAHA response; hit rate 0.56% among 360,000;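 active = activation above the average of all compounds screened plus 3 SD, cutoff fixed separately per campaign, cut at about 7.5% in these data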
AHR activator = activates the human aryl hydrocarbon receptor. P35869. AHR-responsive luciferase reporter cells, luminescence. activation, % at 5 µM. hit rate 2.5% among 320,000; in the data active = activation above about 47%
ABCB6 inh 2 = blocks the human ABCB6 transporter; fluorescence ratio to DMSO, % at 10 µM; Q9NP58; K562-ABCB6 porphyrin accumulation, flow cytometry, 1 h; stronger effect = lower value; hit rate 0.19% among 360,000;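 active = fluorescence ratio to DMSO below 75%, the collection mean minus 3 SD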;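 also: signal is porphyrin accumulated inside mitochondria; lower ratio means ABCB6 inhibition with less porphyrin fluorescence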
AHR act cf = confirmation of human aryl hydrocarbon receptor activators | shares compounds with AHR activator | human cells, AHR-responsive luciferase reporter, luminescence | activation, % at 9 µM | hit rate 87% among 2,300; in the data active = activation above about 49%;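 also: HepG2 hepatoma cells carrying a DRE-driven firefly luciferase reporter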
PXR act counter = counter-screen for AHR activators: human PXR activators. cell-based PXR reporter, luciferase luminescence. shares compounds with AHR activator. activation, % at 11.6 µM. AID 434939. hit rate 88% among 2,300; in the data active = activation above about 11%;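 also: human hepatoma DPX-2 cells expressing full-length human PXR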
Target sequence (O75469 whole entry, looked up): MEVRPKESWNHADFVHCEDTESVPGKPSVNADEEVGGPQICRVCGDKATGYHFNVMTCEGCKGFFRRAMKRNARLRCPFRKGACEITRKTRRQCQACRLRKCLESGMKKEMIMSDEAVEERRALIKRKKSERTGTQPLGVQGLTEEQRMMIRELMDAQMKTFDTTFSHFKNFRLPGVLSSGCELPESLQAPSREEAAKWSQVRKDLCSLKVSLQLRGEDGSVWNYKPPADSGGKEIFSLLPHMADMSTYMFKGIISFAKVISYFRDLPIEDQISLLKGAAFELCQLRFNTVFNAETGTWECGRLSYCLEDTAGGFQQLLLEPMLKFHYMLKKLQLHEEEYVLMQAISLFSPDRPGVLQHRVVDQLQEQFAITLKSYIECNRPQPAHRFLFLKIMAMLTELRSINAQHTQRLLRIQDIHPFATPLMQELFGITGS
A number is an active result; i = inactive; nt = not tested or not shown.

SMILES	STAT3 act	FXN GAA850 act	AHR activator	ABCB6 inh 2	AHR act cf	PXR act counter
CC1(C(=O)NS(=O)(=O)Cc2cccc(Cl)c2)CCN1C(=O)Cc1cccs1 (stereo not drawn)	nt	i	nt	i	nt	nt
Brc1ccc(-c2ccc(/C=N/Nc3nc4ccccc4[nH]3)o2)cc1	i	i	98	i	121	12
CC1(C)CC2CC(C)(CN2S(=O)(=O)c2ccc(C(=O)Nc3ccc(S(=O)(=O)N4CCOCC4)cc3)cc2)C1 (stereo not drawn)	i	i	i	i	nt	nt
COc1cccc(C(=O)O/N=C(\N)c2ccccn2)c1OC	nt	i	i	i	nt	nt
COCCNC(=O)c1cc2c(-c3ccccc3F)nn(C)c2s1	i	i	98.0	i	121.6	23.6
CCC1(C)NC(=O)N(CC(=O)Nc2cc(C)on2)C1=O (stereo not drawn)	nt	i	i	i	nt	nt
COc1ccc(C(=O)c2oc3ccccc3c2N)cc1	i	i	81.6	i	133.2	12.2
Nc1c(C(=O)c2ccccc2)oc2ccccc12	i	i	112.4	i	140.0	24.4
CNC(=O)c1cc2c(-c3ccccc3)nn(C)c2s1	nt	i	98.8	i	114.4	24.0
CC[C@]12c3[nH]c4ccc(Cl)cc4c3CCN1C(=O)[C@@H](CC(=O)NCC13CC4CC(CC(C4)C1)C3)C[C@@H]2C(=O)N1CCN(C(=O)c2ccco2)CC1	nt	i	nt	i	nt	nt
CCc1cc(/C(Cc2ccc3ccccc3n2)=N\O)c(O)cc1O	i	i	88.5	i	55.1	nt
Cc1ccc(-c2[nH]c(-c3ccc(Cl)cc3)nc2SCC(=O)NCC2CCCO2)cc1 (stereo not drawn)	i	i	107.6	i	83.5	85.7
N#C/C(=C\c1ccc(-c2ccccc2C(=O)O)o1)c1nc2ccccc2[nH]1	nt	i	i	i	nt	nt
O=C(Nc1ccc(F)cc1)c1ccc2nsnc2c1	nt	i	96	i	124	26
Cc1nc(Cl)sc1C(=O)Nc1ccc(C(F)(F)F)cc1	nt	i	99	i	106	nt
CCN(C[C@H]1N[C@@](C)(C(=O)OC)[C@H]2C(=O)N(Cc3ccccc3)C(=O)[C@@H]12)C(=O)Nc1ccccc1	nt	i	i	i	nt	nt
CN1C[C@@H]2C[C@@H](c3cccn3-c3nccs3)N3CCC[C@@]23C1=O	i	i	i	i	nt	nt
N#CC1=C(N)Oc2n[nH]c(-c3ccc(F)cc3)c2C1c1cccc(OC(=O)N2CCOCC2)c1 (stereo not drawn)	i	i	106	i	115	32
O=c1[nH]c(CN2CCc3ccccc3C2)nc2ccccc12	i	i	85	i	100	67
Cc1cc2cc(C)c(NCCNC(=O)c3cccs3)nc2cc1C	i	i	97	i	64	22
COCCNC(=O)c1cc(-c2ccccc2)nn1CC1CC(c2cccnc2)=NO1 (stereo not drawn)	nt	i	i	i	nt	nt
COCCN1Cc2c(sc(C)c2C)N(C(=O)c2ccccc2)C1	138	i	82	i	84	38
Cc1cccc(Nc2nc3ccccc3s2)c1C	i	i	101	i	50	72
Cc1ccc2c(c1)Oc1ccc([N+](=O)[O-])cc1C(=O)N2	i	i	88.0	i	81.7	67.6
CCOC(=O)c1cc2c(nc1C)-c1cc(Cl)cc(Cl)c1OC2O (stereo not drawn)	i	i	i	i	nt	nt
SMILES	STAT3 act	FXN GAA850 act	AHR activator	ABCB6 inh 2	AHR act cf	PXR act counter
COC(=O)CCC(=O)Nc1ccc(NC(=O)CCC(=O)OC)cc1	i	i	i	i	nt	nt
O=C(COc1ccc(Br)cc1)NCCCNC(=O)c1cccnc1	nt	i	i	i	nt	nt
N/C(=N\c1nc2ccccc2o1)NC(=O)c1ccccc1	i	i	184.2	i	180.2	94.5
CCOC(=O)c1[nH]c2cc3c(cc2c1NC(=O)CN1CCN(CCO)CC1)OCO3	nt	i	i	i	nt	nt
CNC(=O)c1ccccc1Nc1ccc(SC(F)F)cc1	nt	i	113.3	i	96.6	22.7
CC(=O)c1cc(CN2CCN(CC=C(C)C)C(CCO)C2)cs1 (stereo not drawn)	i	i	i	i	nt	nt
COc1ccc2oc(C(=O)c3ccccc3)c(NC(=O)CN3CCN(C)CC3)c2c1	i	i	i	i	nt	nt
Cc1cccc(NC2=C(NC(=O)c3ccccc3)C(=O)c3ccccc3C2=O)c1	i	i	106	i	103	124
N#Cc1ccsc1NC(=O)CSc1ncn[nH]1	i	i	i	i	nt	nt
c1ccc(-c2nnc3n2N=C(c2ccc4c(c2)OCO4)CS3)nc1	i	i	93.8	i	i	12.9
Oc1ccc(/C=N/NC2=NCCCCC2)cc1	i	i	i	i	nt	nt
Cc1cc(OCc2nc3ccccc3s2)ccc1N	nt	i	86	i	92	34
O=C1NCCC/C1=N\Nc1ccc(Br)cc1	nt	i	119	i	124	21
O=C(OCC(=O)N1CCCCCC1)c1ccc([N+](=O)[O-])cc1Cl	i	i	i	i	nt	nt
COc1cc(CNC(=O)c2cccc(COc3ccc(Cl)cc3)c2)cc(OC)c1	i	i	i	i	nt	nt
CC(C)C(=O)Nc1ccc2nn(-c3ccc(F)cc3)nc2c1	nt	i	i	i	nt	nt
COc1ccc(C(=O)Nc2ccc3ccccc3c2)c(OC)c1	nt	i	84.6	i	96.5	i
CC(=O)n1c2ccccc2c2c1c1ccccc1n2C	i	i	109	i	113	22
Cc1ccc(-c2csc(-c3c[nH]c4ccccc34)n2)c(C)c1	i	i	106.5	i	115.0	24.3
Cn1c(=O)c(-c2ccccc2N)nc2ccccc21	i	i	i	i	nt	nt
CCOC(=O)CSc1nc(N)c(C#N)c(-c2cccs2)c1C#N	i	i	i	i	nt	nt
Cn1c(=O)c2c(nc(N/N=C3\CCCc4ccccc43)n2Cc2ccc(F)cc2)n(C)c1=O	i	i	95	i	89	40
O=C(CNC(=O)C1COc2ccccc2O1)N/N=C/c1ccc(O)cc1O (stereo not drawn)	i	i	i	i	nt	nt
O=C(Nc1ccc(F)cc1)c1ccc2nc[nH]c2c1	i	i	147	i	136	14
Cc1nc(-c2cccnc2)sc1C(=O)Nc1ccc(C(F)(F)F)cc1	i	i	95	i	61	10
SMILES	STAT3 act	FXN GAA850 act	AHR activator	ABCB6 inh 2	AHR act cf	PXR act counter
C=CCNC(=O)NC(=O)COC(=O)[C@H](C)NS(=O)(=O)c1c(C)c(C)cc(C)c1C	nt	i	i	i	nt	nt
O=C(Nc1cccc(Cl)c1)c1ccc(NCC2CCCO2)c([N+](=O)[O-])c1 (stereo not drawn)	i	i	91	i	i	30
CCN(CC)c1nc(-c2ccccc2)nc2ccccc12	nt	i	107.7	i	78.1	91.5
CCCCN(C)CCNC(=O)c1cc2c(-c3ccccc3F)nn(C)c2s1	nt	i	i	i	nt	nt
CCOC(=O)c1c(NCc2ccc3c(c2)OCO3)c2ccccc2[nH]c1=O	i	i	109.3	i	74.5	156.0
CC(C)CC1NC(=O)N(CC(=O)Nc2ccc3c(c2)OCCO3)C1=O (stereo not drawn)	nt	i	i	i	nt	nt
CCOc1ccc2nc(/N=C/c3c(C)[nH]n(-c4ccc(C)cc4)c3=O)sc2c1	i	i	89	i	67	22
COc1ccc(S(=O)(=O)N2CCN(C(=O)CCc3c[nH]c4ccccc34)CC2)cc1	nt	i	i	i	nt	nt
CCOc1ccccc1NC(=O)COC(=O)COc1cccc2c1OC(C)(C)C2	nt	i	nt	i	nt	nt
Nc1c(C(=O)c2ccc(F)cc2)oc2ccccc12	i	i	92.2	i	155.9	16.5
CCOC(=O)C1CCN(S(=O)(=O)c2ccc(Cl)cc2OC)CC1	i	i	i	i	nt	nt
S=c1nc[nH]c2c1ncn2C1CCCC1	nt	i	nt	i	nt	nt
COc1cccc(NS(=O)(=O)c2nc3nc(C)cc(C)n3n2)c1	i	i	i	i	nt	nt
O=C(CC1C(=O)Nc2ccccc2N1CC(=O)N1CCCC1)Nc1ccc(Br)cc1 (stereo not drawn)	nt	i	91.7	i	99.6	36.6

Screens deposited in PubChem BioAssay by several laboratories.
